From PubChem BioAssay
A selection: hits, their analogues and other compounds. The true share with any hit is near 4.3%.
STAT1 act-1 = activators of IFN-gamma induced STAT1 signaling; AID 932; NIH 3T3 STAT1-luciferase reporter, luminescence; 100% = IFN-gamma alone, no compound; activation (% of control), % at 5.5 µM; 200,000 tested, 2.6% active;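 active = activation above the screen-wide mean activation plus 3 SD, cut at about 130% in these data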;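 note: raw ratio to IFN-gamma control signal so 100% means no change and 0% no light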
STAT1 inh-1 = STAT1 signaling inhibition | NIH 3T3 STAT1-luciferase reporter, IFN-gamma, luminescence | inhibition, % at 5.5 µM | AID 920 | 200,000 tested, 0.35% active;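 active = inhibition above a set limit, the mean inhibition across all tested compounds plus 3 SD, cut at about 34% in these data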;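 note: 0% = IFN-gamma with DMSO and 100% = IFN-gamma with 300 µM nifuroxazide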
STAT3 inh = reduces IL-6 driven STAT3 reporter signal; U3A cells, IL-6 STAT3-luciferase reporter, luminescence; host cell line lacks STAT1; inhibition, % at 5.5 µM; 190,000 tested, 0.89% active; AID 862;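 active = inhibition above the mean inhibition across all screened compounds plus 3 SD, cut at about 44% in these data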;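 note: 0% = DMSO only wells and 100% = 100 µM nifuroxazide control wells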
STAT3 act-1 = STAT3 signaling activation. activation (% of control), % at 5.6 µM. U3A cells, IL-6 STAT3-luciferase reporter, luminescence; 100% = signal with IL-6 EC80 alone. 190,000 tested, 0.91% active;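 active = activation above the screen-wide mean of compound activation plus 3 SD, cut at about 130% in these data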;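 note: 0% = background luminescence of wells with medium and substrate only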
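Assay system – human STAT1-deficient U3A cells with stable STAT3-luciferase reporter · Also added – IL-6 (33 ng/mL) · Schedule – compound 1 h, then IL-6 6 h at 37 °C · Technique – reporter luminescence signal · Evaluation – % activation versus median of IL-6-stimulated wells · Benchmarks – IL-6-only wells as 100% reference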
STAT3 act-2 = STAT3 activation, confirmation assay; shares compounds with STAT3 act-1; U3A STAT3-luciferase reporter, IL-6 potentiation, luminescence; U3A cells lack STAT1; 100 means same as IL-6 alone; potentiation (% of control), % at 5.7 µM; 1,200 tested, 64% active; AID 1267;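 active = percent activation of the STAT3 luciferase reporter above a set limit taken from the earlier primary screen, cut at about 130% in these data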;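 note: 0% = background signal of medium plus substrate and 100% = median of IL-6 with DMSO wells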
NFkB act STAT3ct = NF-kappaB activation in STAT3 activator counter-screen; AID 1309; activation (% of control), % at 5.7 µM; 1,200 tested, 11% active; human cells, NF-kappaB reporter activation; shares compounds with STAT3 act-1; in the data active = activation above about 120%;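 note: reporter induced by TNF-alpha stimulation; 100% = median of stimulated DMSO wells and 0% = no signal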
STAT1 act-2 = activates STAT1, counter-screen to STAT3 activators; shares compounds with STAT3 act-1; AID 1318; NIH 3T3 STAT1-luciferase reporter, IFN-gamma, luminescence; 1,200 tested, 13% active; activation (% of control), % at 5.7 µM;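 active = activation above the solvent-only control well mean plus 3 SD, set per screening run, cut at about 120% in these data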;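 note: 100% = IFN-gamma with DMSO median signal so 100% means no change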
STAT1 inh-2 = confirmation of STAT1 signaling inhibitors | NIH 3T3 STAT1-luciferase reporter, IFN-gamma, luminescence | inhibition, % at 5.5 µM | 200 tested, 55% active | shares compounds with STAT1 inh-1 | AID 1263;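 active = triplicate mean inhibition exceeding the hit cutoff computed for the primary STAT1 screen, cut at about 35% in these data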;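 note: 0% = DMSO with IFN-gamma and 100% = 300 µM nifuroxazide with IFN-gamma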
NFkB inh = counter-screen for STAT1 inhibitors: NF-kappaB inhibition | HEK293T NF-kB luciferase reporter, TNF-alpha induced, luminescence | AID 1303 | 200 tested, 30% active | inhibition, % at 5.7 µM | shares compounds with STAT1 inh-1;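 active = inhibition above the mean of solvent-only control wells plus 3 SD of those wells, cut at about 15% in these data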;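 note: 0% = DMSO with TNF-alpha and 100% = MG-132 control with TNF-alpha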
STAT3 inh 2 = STAT3 inhibition in STAT1 inhibitor counter-screen; AID 1310; inhibition, % at 5.7 µM; shares compounds with STAT1 inh-1; U3A cells, IL-6 STAT3 luciferase reporter, luminescence; cells lacking STAT1; 200 tested, 20% active;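 active = inhibition above the mean of solvent-only control wells plus 3 SD, set per campaign, cut at about 25% in these data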;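 note: 0% = IL-6 plus DMSO and 100% = IL-6 plus nifuroxazide control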
Active calls of the source: *; · = no result given.

SMILES	STAT1 act-1	STAT1 inh-1	STAT3 inh	STAT3 act-1	STAT3 act-2	NFkB act STAT3ct	STAT1 act-2	others
CCOC(=O)CSc1ncnc2c1cnn2-c1ccccc1	103.3	-3.6	-38.3	138.1*	91.3	101.2	95.8
CCN(CC)C(=S)SC1CCCCN(C(=O)c2ccc(F)cc2)C1=O (stereo unspecified)	93.1	7.5	0.6	99.3	·	·	·
CC(C)c1nnc(NC(=O)CCS(=O)(=O)c2nc(-c3cccs3)cc(C(F)(F)F)n2)s1	66.5	36.7*	6.8	96.3	·	·	·	STAT1 inh-2=43.5*;NFkB inh=15.5*;STAT3 inh 2=6.4
O=C(NCc1ccco1)c1sc2cc(F)ccc2c1Cl	111.2	-6.8	23.6	81.9	·	·	·
Cc1ccc(N2CC(C(=O)Nc3c(C)n(C)n(-c4ccccc4)c3=O)CC2=O)cc1 (stereo unspecified)	99.8	0.1	-3.2	107.1	·	·	·
Fc1cccc(F)c1-n1c(CN2CCCC2)csc1=S	101.8	-1.8	-1.3	100.8	·	·	·
O=C(CSc1cccc[n+]1[O-])Nc1ccc(N2CCOCC2)cc1	92.5	6.8	9.2	98.8	·	·	·
COc1ccc(-c2cn3cccnc3n2)cc1Br	106.8	-7.6	13.8	91.2	·	·	·
CCOc1ccccc1NC(=O)Cn1nnc(C(=O)NCc2ccco2)c1N	106.7	-7.3	-37.2	138.3*	107.6	141.8*	101.0
Cc1ccc2sc(-c3ccc(NC(=O)/C=C\C(=O)O)cc3)nc2c1	59.3	43.0*	19.3	85.5	·	·	·	STAT1 inh-2=-91.2;NFkB inh=-36.3;STAT3 inh 2=-20.6
CCCC(C)NC(=S)Nc1cc(C)cc(C)c1 (stereo unspecified)	89.9	9.7	5.1	99.5	·	·	·
Oc1ccc2ccccc2c1CNc1cnc2ccccc2c1	96.9	3.4	-58.5	146.3*	133.3*	99.1	104.3
Cc1cccc(N2CC(O)(c3cccs3)[N+]3=C2CCCC3)c1C (stereo unspecified)	62.4	38.7*	4.4	100.3	·	·	·	STAT1 inh-2=30.9;NFkB inh=-5.5;STAT3 inh 2=0.3
O=C(Cc1cccs1)N/N=C\c1ccc(O)cc1	107.8	-9.6	-38.0	142.3*	124.0	122.6*	150.7*
O=c1cnnc(Nc2cccc(F)c2)[nH]1	98.4	2.4	-51.2	142.5*	148.0*	104.0	93.0
COc1cc2cc(CN(CCc3cccc(C)c3)C(=S)NCCCN3CCOCC3)c(=O)[nH]c2cc1OC	94.2	4.5	9.1	94.2	·	·	·
CCC(=O)/C=C1/Sc2ccccc2N1CC	99.7	-0.8	19.4	86.3	·	·	·
Cc1ccc(-n2nc(C)c3c2OC(N)=C(C#N)C3c2ccoc2)cc1 (stereo unspecified)	94.9	5.6	-84.7	176.5*	152.9*	103.7	91.5
O=C(Cc1cccs1)N/N=C/C=C/c1ccccc1	118.2	-20.3	-10.0	109.0	·	·	·
CC(=S)/C=C1\Sc2ccccc2N1C	97.4	3.0	13.6	92.9	·	·	·
Cc1nn(-c2ccccc2)c2c1C(c1ccccc1)C(C#N)=C(N)O2 (stereo unspecified)	96.4	3.9	-22.3	122.4	·	·	·
O=C(NC(NNc1ccc([N+](=O)[O-])cc1)(C(F)(F)F)C(F)(F)F)c1ccccc1Cl	90.7	10.5	7.8	97.6	·	·	·
O=C(CSc1ncc(-c2ccccc2)n1C1CCCC1)N1CCc2ccccc21	98.3	1.9	-47.7	141.3*	123.3	108.2	95.4
CN1C(=O)/C(=N\OC(=O)c2cccc3ccccc23)c2ccccc21	91.5	9.4	-37.2	141.4*	125.7	102.5	89.3
